In ChEMBL document CHEMBL5344432, “Identification of a Dual Autophagy and REV-ERB Inhibitor with in Vivo Anticancer Efficacy” (J Med Chem, 2024):
Active and inactive are the calls of the source. No cut-off for these calls is given here.

Tests used:
[1] = Aqueous kinetic solubility of the compound in PBS at pH 7.4 at 250 uM incubated for 24 hrs by UPLC/MS analysis; assay type: physicochemical; settings: read-out: Kinetic_solubility
Outline: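 Kinetic solubility measured in phosphate-buffered saline, pH 7.4. Mean of at least two independent experiments, each run in two technical replicates.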

HT-29 = assay: Cytotoxicity against human HT-29 cells; assay type: functional
Outline: (§1)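 Human cancer lines (A375, MDA-MB-231, OMM-1, UPMM-2, CAPAN-2, HepG2, HT-29, HCT116) treated up to 30 μM. CC50 derived from concentration–response viability plots. Mean ± SEM, n ≥ 6. Two-tailed unpaired t test used between compounds.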

BT-474 [2] = assay: Induction of apoptosis in human BT-474 cells assessed as increase in cleaved PARP level after 24 hrs; assay type: functional, cell-based; settings: dose 2.5-10 µM
Outline: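 BT-474 cells treated at a range of concentrations. Apoptosis read out as caspase activity and as cleaved PARP protein by immunoblot.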

[3] = Volume of distribution in CD1 mouse at 10 mg/kg, ip measured upto 24 hrs; assay type: ADME, organism-based; settings: in vivo
Outline: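 Female CD1 mice given a single 10 mg/kg ip dose. Plasma concentration–time profile analyzed by noncompartmental analysis for half-life and volume of distribution. A two-compartment model was also fitted.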

A-375 [4] = assay: Antitumor activity against human A-375 cells xenografted in NMRI-Foxn1nu mouse assessed as effect on autophagy by measuring increase in LC3-II/LC3-I ratio expression at 30 mg/kg, ip administered for 2 days by immunoblotting analysis; assay type: functional, organism-based; settings: time 2.0 day
Outline: (§2)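 Female NMRI-Foxn1nu mice bearing flank subcutaneous xenografts of GFP-LC3 reporter A375 cells, matched for tumor size, given 30 mg/kg ip or saline for 2 days. Euthanized 48 h after first injection. Tumor lysates immunoblotted with anti-LC3B for GFP-LC3-I and GFP-LC3-II. n = 3; unpaired two-tailed t test versus saline.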

[5] = Cytotoxicity against human UPMM-2 cells; assay type: functional; outline: as §1
BT-474 [6] = assay: Inhibition of REV-ERBbeta in REV-ERBbeta knockout human BT-474 cells assessed as induction of BMAL1 expression at 5 uM after 24 hrs by qRT-PCR analysis; assay type: cell-based
[7] = Metabolic stability in mouse liver microsomes assessed as half life preincubated for 15 mins followed by NADPH addition and measured after 1 to 2 hrs by LC-MS/MS analysis; assay type: ADME, Microsome; settings: liver microsomes, time 75-135 min
Outline: (§3)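 Microsomal stability assessed in mouse, human, rat or dog liver microsomes with NADPH cofactor. Half-life and percent parent remaining at 60 and 120 min reported. Mean of at least two independent experiments, each in two technical replicates.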

[8] = Metabolic stability in rat liver microsomes assessed as half life preincubated for 15 mins followed by NADPH addition and measured after 1 to 2 hrs by LC-MS/MS analysis; assay type: ADME, Microsome; settings: liver microsomes, time 75-135 min; outline: as §3
[9] = Toxicity in NMRI-Foxn1nu mouse xenografted with human A-375 cells assessed as reduction in body weight at 30 mg/kg, ip administered as 3 days on and 2 days off schedule and measured after 15 days; assay type: organism-based; settings: in vivo, 360 h, time 15 day
Outline: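 A375 xenograft-bearing female NMRI-Foxn1nu mice received 30 mg/kg ip or saline on a 3-days-on/2-days-off schedule. Body weight recorded daily to day 15, expressed relative to weight on the day before treatment (set to 100%). n = 8.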

[10] = Tolerability in CD1 mouse assessed as change in food intake at 69 micromol/kg, ip administered as 3 days on and 2 days off schedule and measured after 15 days; assay type: toxicity, organism-based; settings: in vivo, 360 h, dose 69 µmol/kg, time 15 day
Outline: (§4)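 Female CD1 mice given 69 μmol/kg (31 mg/kg) ip, 3 days daily then 2 days off, or saline. Body weight, food intake and water intake monitored daily for 15 days. Weight expressed relative to the day before treatment (100%). Mean ± SEM, n = 3.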

Mus musculus = assay: In vivo inhibition of REV-ERB in human A375 cells xenografted in NMRI-Foxn1nu mouse assessed as increase in BMAL1 gene expression at 30 mg/kg, ip administered for 2 days and measured after 48 hrs
MDA-MB-231 = assay: Cytotoxicity against human MDA-MB-231 cells; assay type: functional; outline: as §1
[11] = Tolerability in CD1 mouse assessed as change in body weight at 69 micromol/kg, ip administered as 3 days on and 2 days off schedule and measured after 15 days; assay type: toxicity, organism-based; settings: in vivo, 360 h, dose 69 µmol/kg, time 15 day; outline: as §4
[12] = Tolerability in CD1 mouse assessed as reduction in body weight at 138 micromol/kg, ip administered every other day for 8 days; assay type: toxicity, organism-based; settings: in vivo, 192 h, dose 138 µmol/kg, time 8 day
Outline: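 Body weight tracked in female CD1 mice under three regimens: 138 μmol/kg (62 mg/kg) ip daily, assessed after 2 days; 138 μmol/kg every other day over 8 days; 69 μmol/kg (31 mg/kg) daily over 8 days.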

[13] = Metabolic stability in human liver microsomes assessed as half life preincubated for 15 mins followed by NADPH addition and measured after 1 to 2 hrs by LC-MS/MS analysis; assay type: ADME, Microsome; settings: liver microsomes, time 75-135 min; outline: as §3
[14] = Tolerability in CD1 mouse assessed as lethargy at 138 micromol/kg, ip; assay type: toxicity; settings: in vivo, dose 138 µmol/kg
Outline: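 Female CD1 mice given daily ip injections at 138 μmol/kg (62 mg/kg). Animals observed for arched backs and lethargy.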

[15] = Tolerability in CD1 mouse assessed as change in water intake at 69 micromol/kg, ip administered as 3 days on and 2 days off schedule and measured after 15 days; assay type: toxicity, organism-based; settings: in vivo, dose 69 µmol/kg; outline: as §4
[16] = Cytotoxicity against human OMM-1 cells; assay type: functional; outline: as §1
A375 (human) = assay: Inhibition of autophagy in human A375 cells expressing EGFP-LC3B assessed as increase in LC3-II protein level at 2.5 uM after 24 hrs by immunoblotting analysis
A-375 [17] = assay: Antitumor activity against human A-375 cells xenografted in NMRI-Foxn1nu mouse assessed as effect on autophagy by measuring increase in GFP-LC3-II expression at 30 mg/kg, ip administered for 2 days by immunoblotting analysis; assay type: functional, organism-based; settings: time 2.0 day; outline: as §2
A-375 [18] = assay: Antitumor activity against human A-375 cells xenografted in NMRI-Foxn1nu mouse assessed as reduction in tumor weight at 30 mg/kg, ip administered as 3 days on and 2 days off schedule and measured after 15 days; assay type: functional; set-up: scale not given: the % may be the effect or the level left; settings: time 15 day
Outline: (§5)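 Female NMRI-Foxn1nu mice with subcutaneous A375 flank tumors, grouped by matched tumor volume. Dosing: 30 mg/kg ip or saline, 3 days daily then 2 days off. Tumors measured by digital caliper until day 15. Excised tumors then sized as (W × D × L)/2 and weighed. n = 8; Mann–Whitney two-tailed test for the excised endpoints.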

[19] = Metabolic stability in human liver microsomes assessed as parent compound remaining preincubated for 15 mins followed by UDPGA addition and measured after 2 hrs by LC-MS/MS analysis; assay type: ADME, Microsome; settings: time 135 min, read-out: Stability
Outline: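 Mouse and human liver microsomes incubated with UDPGA cofactor. Half-life and percent parent remaining at 120 min reported. Mean of at least two independent experiments, each in two technical replicates.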

A-375 [20] = assay: Antitumor activity against human A-375 cells xenografted in NMRI-Foxn1nu mouse assessed as reduction in tumor volume at 30 mg/kg, ip administered as 3 days on and 2 days off schedule and measured after 15 days; assay type: functional; set-up: scale not given: the % may be the effect or the level left; settings: time 15 day; outline: as §5

solubility kinetic at 24 h, 250 µM [1]: > 250 µM
Vd [3]: 106.07 L/kg
half-life [7]: > 2 h
half-life [8]: > 1 h
half-life [13]: > 2 h
remaining at 2 h [19]: 95%
SMILES: Fc1ccc(C2(NCc3ccc(F)c(CC4CCNCC4)c3)CCCC2)cc1
CC50 (HT-29): 4740 nM
Activity (BT-474 [2]): Dose-Dependent Effect
Activity (A-375 [4]): Active
CC50 [5]: 1090 nM
inhibition (BT-474 [6]): inactive
Activity [9]: Non-Toxic
Activity [10]: Non-Toxic
inhibition (Mus musculus): Active
CC50 (MDA-MB-231): 2970 nM
Activity [11]: Non-Toxic
Activity [12]: Toxic
Activity [14]: Non-Toxic
Activity [15]: Non-Toxic
CC50 [16]: 1140 nM
inhibition (A375 (human)): Active
Activity (A-375 [17]): Active
Activity (A-375 [18]): 56%
Activity (A-375 [20]): 60%
